One experiment concerns the target T1, Phosphodiesterase 4A (Sus scrofa, UniProt O77823).
T1 sequence (O77823 whole entry): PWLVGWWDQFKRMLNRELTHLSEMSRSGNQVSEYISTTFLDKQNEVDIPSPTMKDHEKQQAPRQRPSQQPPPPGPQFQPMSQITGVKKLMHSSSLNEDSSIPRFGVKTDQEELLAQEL
In words: Inhibitory potency against pig aortic PDE IV. In outline: (§1)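 Pig aortic PDE isozymes were separated by DEAE-trisacryl anion-exchange chromatography. PDE III was assayed in the presence of rolipram (10 µM) and PDE IV in the presence of siguazodan (10 µM) to exclude cross-contamination.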

The target of experiment [1] is Phosphodiesterase 1 (Sus scrofa). In words: Inhibitory potency against pig aortic PDE I.
Experiment [2] can be described thus: Inhibitory potency against pig aortic PDE III. Also on record: species or system Sus scrofa. In outline: as §1

With `COc1ccc(C(=O)Nc2c(F)cccc2F)cc1OC`, the IC50 (commonly the concentration that gives 50% inhibition) at Phosphodiesterase 4A came out at 0.9 µM.

Turning to `CCCCOc1cc(C(=O)Nc2c(F)cccc2F)ccc1OC`, the IC50 against Phosphodiesterase 4A amounted to 0.3 µM.

`COc1ccc(C(=O)Nc2ccccc2F)cc1OC1CCCC1`: the values for the half-maximal inhibitory concentration (IC50) (in experiment [1]; in experiment [2]; on Phosphodiesterase 4A) were over 1000 µM, over 1000 µM and 10.7 µM, respectively.

Turning to `COc1ccc(C(=O)Nc2c(Cl)cncc2Cl)cc1OC`, 0.1 µM corresponded to half-maximal inhibition against Phosphodiesterase 4A (IC50).

Compound `COc1ccc(C(=O)Nc2c(C)cncc2C)cc1OC1CCCC1` returned an IC50 at Phosphodiesterase 4A of 0.035 µM.

In turn, `COc1ccc(C(=O)Nc2nccs2)cc1OC1CCCC1` displayed an IC50 against Phosphodiesterase 4A of 6.5 µM.

As for `COc1ccc(C(=O)Nc2ccccc2[N+](=O)[O-])cc1OC1CCCC1`, the half-inhibitory concentration (IC50) in experiment [2] is over 200 µM; at Phosphodiesterase 4A, 0.25 µM.

Turning to `COc1ccc(C(=O)Nc2ncccc2C)cc1OC1CCCC1`, the half-inhibitory concentration (IC50) against Phosphodiesterase 4A was 3.1 µM.

With `COc1ccc(C(=O)Nc2ccccc2Cl)cc1OC(=O)C(C)(C)C`, the 50% inhibitory concentration (IC50) on Phosphodiesterase 4A was over 1000 µM.

Turning to `COc1ccc(C(=O)Oc2c(Cl)cccc2Cl)cc1OC1CCCC1`, the IC50 on Phosphodiesterase 4A was over 1000 µM.

As for `COc1ccc(C(=O)Nc2ccccc2SC)cc1OC1CCCC1`, the results for the half-maximal inhibitory concentration (IC50) (in experiment [1]; in experiment [2]; at Phosphodiesterase 4A) were over 200 µM, over 200 µM and 1.2 µM, respectively.

As for `COc1ccc(C(=O)Nc2cccc(Cl)c2Cl)cc1OC1CCCC1`, the 50% inhibitory concentration (IC50) (in experiment [1]; in experiment [2]; against Phosphodiesterase 4A) was over 200 µM throughout.

`COc1ccc(C(=O)Nc2cnccn2)cc1OC1CCCC1` showed a half-maximal inhibitory concentration (IC50) on Phosphodiesterase 4A of 0.25 µM. This lies in the sub-micromolar range.

For `CCCOc1cc(C(=O)Nc2c(F)cccc2F)ccc1OC`, at Phosphodiesterase 4A, the IC50 stood at 1.6 µM.

Compound `COc1ccc(C(=O)Nc2ccncc2)cc1OC1CCCC1` showed an IC50 against Phosphodiesterase 4A of 0.8 µM. This IC50 is about 2-fold lower than that of the compound before.

In the case of `COc1ccc(C(=O)Nc2ccccc2Cl)cc1OC(=O)C1CCCC1`, the IC50 at Phosphodiesterase 4A is over 1000 µM.

Consider `COc1ccc(C(=O)Nc2c(C)nsc2Br)cc1OC1CCCC1`, for which it took 0.5 µM to reach half-maximal inhibition against Phosphodiesterase 4A (IC50). This lies in the sub-micromolar range.

Compound `COc1ccc(C(=O)Nc2cnccc2Cl)cc1OC1CCCC1` came in with a concentration for half-maximal inhibition (IC50) against Phosphodiesterase 4A of 0.12 µM.

On Phosphodiesterase 4A, `COc1ccc(C(=O)Nc2c(C)nsc2C)cc1OC1CCCC1` displayed a 50% inhibitory concentration (IC50) of 0.5 µM.

For the compound `COc1ccc(C(=O)Nc2ccccc2C)cc1OC1CCCC1`, the 50% inhibitory concentration (IC50) is over 1000 µM in experiment [1], over 1000 µM in experiment [2] and 0.3 µM against Phosphodiesterase 4A.

In turn, `COc1ccc(C(=O)Nc2c(Cl)ncnc2Cl)cc1OC1CCCC1` came in with an IC50 against Phosphodiesterase 4A of 0.4 µM.

In the case of `COc1ccc(C(=O)Nc2c(F)cccc2F)cc1OC1CCCCC1`, the concentration for half-maximal inhibition (IC50) against Phosphodiesterase 4A came to 0.4 µM.

The compound `COc1ccc(C(=O)Nc2ccccc2Cl)cc1OC(C)=O` came in with a half-inhibitory concentration (IC50) at Phosphodiesterase 4A of 70 µM.

The compound `COc1ccc(C(=O)Nc2c(Cl)cncc2Cl)cc1OC1CCCCC1` showed an IC50 against Phosphodiesterase 4A of 0.05 µM.

On Phosphodiesterase 4A, `CCCCOc1cc(C(=O)Nc2c(Br)cncc2Br)ccc1OC` returned a concentration for half-maximal inhibition (IC50) of 0.07 µM.

In turn, `COc1ccc(C(=O)Nc2c(Cl)cccc2Cl)cc1OC1CC2CCC1C2` (configuration not stated) registered an IC50 at Phosphodiesterase 4A of 0.01 µM.

`COc1ccc(C(=O)Nc2c(F)cnc(F)c2F)cc1OC1CCCC1` came in with a 50% inhibitory concentration (IC50) on Phosphodiesterase 4A of 0.085 µM.

As for `COc1ccc(C(=O)Nc2cccc(Cl)c2)cc1OC1CCCC1`, the half-maximal inhibitory concentration (IC50) is over 40 µM in experiment [1], over 40 µM in experiment [2] and 1.3 µM on Phosphodiesterase 4A.

With `COc1ccc(C(=O)Nc2cc(Cl)ccc2Cl)cc1OC1CCCC1`, the IC50 in experiment [2] is over 200 µM; on Phosphodiesterase 4A, 0.5 µM.

Take `COc1ccc(C(=O)Nc2c(Cl)cncc2Cl)cc1OC1CC2CCC1C2` (stereo in doubt; (+)16g): the IC50 at Phosphodiesterase 4A amounted to 0.001 µM. In other words, the single-digit nanomolar range.

Take `COc1ccc(C(=O)Nc2ccccc2C(F)(F)F)cc1OC1CCCC1`: the values for the half-inhibitory concentration (IC50) (in experiment [1]; in experiment [2]; on Phosphodiesterase 4A) were over 1000 µM, over 1000 µM and 3.1 µM, respectively.

At Phosphodiesterase 4A, `COc1ccc(C(=O)Nc2ncccc2Cl)cc1OC1CCCC1` displayed a 50% inhibitory concentration (IC50) of 0.36 µM.

`COc1ccc(C(=O)Nc2ncccn2)cc1OC1CCCC1` yielded a 50% inhibitory concentration (IC50) at Phosphodiesterase 4A of 3.5 µM.

Regarding `COc1ccc(C(=O)Nc2c(F)cccc2F)cc1`, at Phosphodiesterase 4A, the 50% inhibitory concentration (IC50) is 37 µM.

Take `COc1ccc(C(=O)NCc2ccccc2Cl)cc1OC1CCCC1`: at Phosphodiesterase 4A, the concentration for half-maximal inhibition (IC50) was over 1000 µM.

Consider `COc1ccc(C(=O)Nc2c(C)cccc2Cl)cc1OC1CCCC1`, for which the half-maximal inhibitory concentration (IC50) in experiment [1] is over 1000 µM; in experiment [2], over 1000 µM; on Phosphodiesterase 4A, 0.1 µM.

Take `COC(=O)c1ccccc1NC(=O)c1ccc(OC)c(OC2CCCC2)c1`: the 50% inhibitory concentration (IC50) in experiment [1] is over 40 µM; in experiment [2], over 40 µM; against Phosphodiesterase 4A, 3 µM.

As for `COc1ccc(C(=O)Nc2c(Br)cncc2Br)cc1OC1CCCC1`, the half-inhibitory concentration (IC50) on Phosphodiesterase 4A is 0.007 µM.

For `COc1ccc(C(=O)Nc2c(F)c(F)nc(F)c2Cl)cc1OC1CCCC1`, the IC50 against Phosphodiesterase 4A came to 0.1 µM.

For `COc1ccc(C(=O)Nc2c(F)cccc2Cl)cc1OC1CCCC1`, the half-maximal inhibitory concentration (IC50) was over 1000 µM in experiment [1], over 1000 µM in experiment [2] and 0.24 µM against Phosphodiesterase 4A.

As to `COc1ccc(C(=O)Nc2c(Cl)cncc2Cl)cc1OC1CC2CCC1C2` (stereo in doubt; (-)16f), the concentration for half-maximal inhibition (IC50) against Phosphodiesterase 4A came out at 0.001 µM.

`COc1ccc(C(=O)Nc2c(F)c(F)nc(F)c2F)cc1OC1CCCC1` had a half-inhibitory concentration (IC50) at Phosphodiesterase 4A of 0.55 µM. This IC50 lies about 550-fold higher than the previous one.

For the compound `COc1ccc(C(=S)Nc2ccccc2Cl)cc1OC1CCCC1`, it took 0.2 µM to reach half-maximal inhibition at Phosphodiesterase 4A (IC50).

Consider `COc1ccc(C(=O)Nc2c(Br)cccc2Br)cc1OC1CCCC1`, for which the concentration for half-maximal inhibition (IC50) was over 1000 µM in experiment [2] and 0.4 µM at Phosphodiesterase 4A.

Turning to `COc1ccc(C(=O)Nc2ccccc2C(=O)c2ccccc2)cc1OC1CCCC1`, the 50% inhibitory concentration (IC50) in experiment [1] is over 40 µM; in experiment [2] it was over 40 µM; against Phosphodiesterase 4A, 1.7 µM.

Consider `COc1ccc(C(=O)Nc2ccc(F)cc2)cc1OC1CCCC1`, for which the IC50 (in experiment [1]; in experiment [2]; on Phosphodiesterase 4A) was over 1000 µM in each case.

Take `COc1ccc(C(=O)Nc2ccccc2Cl)cc1OC`: the 50% inhibitory concentration (IC50) on Phosphodiesterase 4A was found to be 0.65 µM.

On to `COc1ccc(C(=O)Nc2c(C)nsc2C#N)cc1OC1CCCC1`, for which the IC50 against Phosphodiesterase 4A amounted to 0.2 µM. Compared with the last compound, the IC50 is about 3.2-fold lower.

In the case of `COc1ccc(C(=O)Nc2ccccc2Br)cc1OC1CCCC1`, the half-inhibitory concentration (IC50) in experiment [1] was over 1000 µM; in experiment [2], over 1000 µM; on Phosphodiesterase 4A it was 0.13 µM.

On Phosphodiesterase 4A, `COc1ccc(C(=O)Nc2c(Cl)c(F)nc(F)c2Cl)cc1OC1CCCC1` gave an IC50 of 0.02 µM.

`COc1ccc(C(=O)Nc2cccnc2)cc1OC1CCCC1` returned an IC50 at Phosphodiesterase 4A of 0.55 µM.

With `COc1ccc(C(=O)Nc2ccc(Cl)cc2)cc1OC1CCCC1`, the 50% inhibitory concentration (IC50) (in experiment [1]; in experiment [2]; against Phosphodiesterase 4A) was over 1000 µM in each case.

Turning to `COc1ccc(C(=O)Nc2ccccc2Cl)cc1OC(=O)c1ccccc1`, on Phosphodiesterase 4A, the IC50 was over 1000 µM.

With `COc1ccc(C(=O)Nc2cccc(C)c2)cc1OC1CCCC1`, the results for the IC50 (in experiment [2]; at Phosphodiesterase 4A) were over 200 µM and 1 µM, respectively.

Take `COc1ccc(C(=O)Nc2ccccc2C(C)=O)cc1OC1CCCC1`: the 50% inhibitory concentration (IC50) in experiment [2] is over 40 µM; on Phosphodiesterase 4A it was 1.2 µM.

Regarding `COc1ccc(C(=O)Nc2ccccc2C#N)cc1OC1CCCC1`, the results for the IC50 (in experiment [2]; against Phosphodiesterase 4A) were 9.5 µM and 2.5 µM, respectively.

With `COc1ccc(C(=O)Nc2ccccc2O)cc1OC1CCCC1`, the IC50 in experiment [1] is over 200 µM; in experiment [2], over 200 µM; on Phosphodiesterase 4A it was 1.3 µM.

Compound `COc1ccc(C(=O)Nc2ccccn2)cc1OC1CCCC1` came in with a 50% inhibitory concentration (IC50) against Phosphodiesterase 4A of 1 µM.

`COc1ccc(C(=O)Nc2c(C)noc2C)cc1OC1CCCC1`: the IC50 at Phosphodiesterase 4A was 0.45 µM.

`O=C(Nc1c(F)cccc1F)c1cccc(OC2CCCC2)c1` showed an IC50 against Phosphodiesterase 4A of 15 µM.

Consider `COc1ccc(C(=O)Nc2ccc(C)cc2)cc1OC1CCCC1`, for which the IC50 (in experiment [1]; in experiment [2]; on Phosphodiesterase 4A) was over 200 µM in each case.

The record behind these values is ChEMBL document CHEMBL1127531, “Selective type IV phosphodiesterase inhibitors as antiasthmatic agents. The syntheses and biological activities of 3-(cyclopentyloxy)-4-methoxybenzamides and analogues” (J Med Chem, 1994).
